Bioassay records deposited in PubChem by several laboratories.
AHR act – human AHR activation | 320,000 compounds, 2.5% hits | AID 2796 | AHR-responsive luciferase reporter cells, luminescence | P35869 | activation, % at 5 µM; in the data active means activation above about 47%
SR-BI DiI inh – mouse SR-BI HDL lipid transfer inhibition; Q61009; ldlA[mSR-BI] CHO cells, DiI-HDL uptake fluorescence, 3 h; inhibition, % at 12.5 µM; 320,000 compounds, 0.96% hits; AID 488896;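 active means mean replicate inhibition of at least 70% and a set share of replicates each scoring 70 or more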
SR-BI DiI-HDL act – SR-BI HDL lipid transfer activation; CHO ldlA[mSR-BI] cells, DiI-HDL uptake fluorescence, 3 h; 100 = double the neutral-control signal; activation, % at 12.5 µM; 320,000 compounds, 0.096% hits; AID 504775;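 active means mean replicate activation of at least 60% and every replicate at or above 60%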
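Material: SR-BI-overexpressing, LDLR-lacking CHO cells; schedule: compound exposure 3 h, 37 °C; reagent: DiI-labelled HDL at 10 µg/mL final; technique: bottom-read fluorescence, 550/595 nm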
FXN GAA850 act – activators of GAA850 frataxin (FXN) promoter. HEK293 lucGAA850 FXN promoter luciferase reporter, 24 h; percent of 10 µM SAHA response. activation, % at 6 µM. 360,000 compounds, 0.56% hits. AID 540364;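 active means activation above the average of all compounds screened plus 3 SD, cutoff fixed separately per campaign, cut at about 7.5% in these data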
GASC-1 inh – inhibitors of human GASC-1 (JMJD2C) demethylase; Q9H3R0; GST-JMJD2C(1-420) H3K9me3 demethylation, DELFIA europium; inhibition, % at 2.35 µM; 330,000 compounds, 0.069% hits; AID 2099;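 active means more than half of a compound's replicate wells show inhibition beyond 50%, single wells judged on their own value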;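 further: signal counts dimethyl H3K9 product captured on neutravidin plate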
Target sequence (Q9H3R0 1-420 limits assumed): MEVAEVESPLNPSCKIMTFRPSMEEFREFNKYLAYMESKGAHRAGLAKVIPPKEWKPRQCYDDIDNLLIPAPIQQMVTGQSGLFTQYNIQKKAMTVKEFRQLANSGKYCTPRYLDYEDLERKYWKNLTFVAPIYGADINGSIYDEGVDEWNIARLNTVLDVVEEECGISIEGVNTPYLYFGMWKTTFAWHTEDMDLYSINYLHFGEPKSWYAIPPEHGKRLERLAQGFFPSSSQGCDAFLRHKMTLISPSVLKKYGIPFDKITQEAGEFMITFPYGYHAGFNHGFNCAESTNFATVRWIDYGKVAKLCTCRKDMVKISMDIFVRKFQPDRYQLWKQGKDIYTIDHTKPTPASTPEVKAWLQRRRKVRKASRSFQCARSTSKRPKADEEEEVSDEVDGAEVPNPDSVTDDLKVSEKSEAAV
Of the large screens only hits and unclear results are named; the others gave an inactive call. A selection: hits, their analogues and other compounds. The true share with any hit is near 3.7%.

COc1ccccc1-c1noc(-c2cc(OC)c(OC)c(OC)c2)n1	none
O=S(=O)(Nc1ccc(NS(=O)(=O)c2ccccc2)cc1)c1ccccc1	none (no result: AHR act, SR-BI DiI inh, SR-BI DiI-HDL act, GASC-1 inh)
COc1ccc(CCNc2nc(C)nc3c2oc2ccccc23)cc1OC	none
CCCn1nc(NC(=O)c2ccncc2)c2cc3ccccc3nc21	AHR act 69
COc1cc2c(cc1NC(=O)CCCCCN1C(=O)CCC1=O)oc1ccccc12	SR-BI DiI inh 85
C/C(=N\Nc1ccc(S(N)(=O)=O)cc1[N+](=O)[O-])c1ccco1	none
COc1ccccc1Oc1cn[nH]c1-c1ccc(OCC(=O)NN)cc1O	none
O=C(O)c1cccc(N2C(=O)c3cccc(Oc4ccc(Cl)cc4)c3C2=O)c1	none
CS(=O)(=O)N1CC(C(=O)NC2CC2)Oc2ccc(Cl)cc21 (configuration not stated)	none
Cn1c(=O)c2c(nc(Oc3ccc(-c4ccccc4)cc3)n2C)n(C)c1=O	none
COc1cc2c(cc1NC(=O)C(C)Sc1ccc(C)cc1)oc1ccccc12 (configuration not stated)	SR-BI DiI inh 79
COc1ccccc1C(=O)Nc1ccc2ccccc2c1	AHR act 56
FC(F)(F)c1ccc(-c2csc(-c3ccno3)n2)cc1	AHR act 62.6
Cc1cccc(/C=N/NC(=O)c2ccc(NC(=O)c3ccc(Cl)cc3)cc2)n1	SR-BI DiI inh 77
COc1ccc(/C=N/Nc2ccccn2)c(OC)c1OC	none
Oc1ccccc1-n1nc2ccc3nonc3c2n1	AHR act 75.7 (no result: SR-BI DiI inh, SR-BI DiI-HDL act)
Cn1c(=O)c(Nc2ccc(O)cc2)c2c3c(cccc31)C(=O)c1ccccc1-2	GASC-1 inh 59.6
O=C(Nc1cccnc1)c1cnn2cccnc12	none
O=C(Nc1ccc(-c2cc3ccccc3oc2=O)c(Cl)c1)c1cccnc1	none
CCn1c(/C=C/c2c(C)[nH]c3ccccc23)nc2ccccc2c1=O	AHR act 64.6
O=C1c2[nH]nc(-c3ccccc3O)c2C(c2cccc(Cl)c2)N1Cc1ccco1 (configuration not stated)	none
COc1ccc(CN(C)C2CCCCC2)c(C)c1C	none (no result: GASC-1 inh)
O=C1NC(c2cccs2)Nc2ccccc21 (configuration not stated)	AHR act 52
COc1ccc(CNC(=O)C2=CC(c3ccc(C)cc3)=NS(=O)(=O)N2C)cc1	none
CCn1c2ccccc2c2nc3ccccc3nc21	AHR act 89.6, FXN GAA850 act 9.3
CCc1nc(Nc2cccc(O)c2)c2oc3ccccc3c2n1	none (no result: AHR act)
O=C/C=C/c1c(-c2ccccc2)cc2oc3ccccc3cc1-2	SR-BI DiI inh 100
CS(=O)(=O)c1nc([N+](=O)[O-])nn1CCCc1ccccc1	none
Cc1c(C(=O)Nc2nc3ccccc3[nH]2)cccc1[N+](=O)[O-]	AHR act 60
Cc1cc(C(=O)Nc2nc3ccc(S(C)(=O)=O)cc3s2)c(C)o1	SR-BI DiI inh 82
C/C(=N\NC(N)=S)C1(C)CCCCC1	SR-BI DiI inh 78
CC(=O)c1cnn(-c2ccc(Cl)c(Cl)c2Cl)c1C	none (no result: SR-BI DiI inh, SR-BI DiI-HDL act)
Cc1cc(C)c(O)c(-c2n[nH]c3c2C(c2cccc(O)c2)N(Cc2ccco2)C3=O)c1 (configuration not stated)	AHR act 65 (no result: SR-BI DiI inh, SR-BI DiI-HDL act)
Cc1nn(-c2ccccc2)c(N2CCCCC2)c1/C=N/NC(=O)c1ccncc1	SR-BI DiI inh 87.4
CCCCOc1ccccc1NC(=O)CC1SC(=NCC)N(CC)C1=O (configuration not stated)	SR-BI DiI inh 83.6
Cc1nc(C)c(-c2csc(Nc3ncccc3C)n2)s1	none
COc1cccc(-c2nnc3n2N=C(c2cc(OC)ccc2OC)CS3)c1	AHR act 59.0
O=C(Nc1ccc2c(c1)OCCO2)c1ccc(Br)c(S(=O)(=O)N2CCOCC2)c1	none (no result: AHR act, GASC-1 inh)
N/C(Cc1nc(-c2ccc(Br)cc2)cs1)=N\O	AHR act 53.7
O=C(NNc1ccccc1)NC(Cc1ccccc1)C(=O)O (configuration not stated)	SR-BI DiI-HDL act inconclusive (no result: AHR act, GASC-1 inh)
O=S(=O)(Oc1ccccc1N1CCCCC1)c1ccccc1	none
Cc1ccc(S(=O)(=O)Nc2ccc3c(c2)C(=O)N([C@H](C)CO)C[C@H](C)[C@@H](CN(C)Cc2ccc(-c4ccccc4)cc2)O3)cc1	SR-BI DiI-HDL act 76, GASC-1 inh 56
